assay: Toxicity liver stage against HepG2, at 10uM; assay type: cell-based; parameters: test concentration 10 uM, cell line HepG2-A16-CD81EGFP; conditions: human, HepG2-A16-CD81EGFP cells; read-out: INHIBITION
Procedure, shortened: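 Uninfected HepG2-A16-CD81EGFP cells, 3 × 10^3 per well, 1536-well, plated on prespotted compound at 10 μM final, parasite-free screening media added to match infected plates; puromycin 10 μM positive, DMSO 0.5% negative; run in parallel with 48 h PbLuc assay at 37 °C, 5% CO2; viability by CellTiter-Glo luminescence, normalized to controls.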

Structure (SMILES)	cytotoxicity at 10 µM
CC(c1ccc(F)cc1)N1CCN(Cc2ccc(C#N)cc2)CC1 (stereo unspecified)	-6.17%
O=C(NC[C@H]1OC[C@@H](NCc2ccc(F)cc2)[C@@H]1O)c1ccncc1	7.2%
CNC(=O)CN1C(=O)CN(C(=O)COC)CCC(OC)c2ccccc21 (stereo unspecified)	-8.12%
Cc1nc2ccn(C(C)C)c(=O)c2cc1C(=O)O	-43.6%
O=C(CCn1ccc2cc(Br)ccc21)NC[C@@H]1CCCN2CCCC[C@H]12	8.35%
CN1C(=O)C2(CC(=O)Nc3[nH]ncc32)c2ccc(F)cc21 (stereo unspecified)	-1.52%
O=c1c(NCc2ccco2)c(NCC(O)CN2CCOCC2)c1=O (stereo unspecified)	-55.8%
COC[C@]12COC[C@H]1CN(C(=O)C1CC(F)(F)C1)C2	5.83%
CCC1=N[C@@]2(CC[C@@H]3CN(C(=O)NCC(C)C)C[C@@H]32)C(=O)N1CCOC	10.3%
Cc1ccc(C)c(NC(=O)Cn2cc(I)cn2)c1	7.72%
CC(=O)c1c(C)nn(S(=O)(=O)c2ccccc2)c1C	-0.305%
CCc1ccccc1N1CC(c2nnc(N)s2)CC1=O (stereo unspecified)	0.502%
Cc1cccc(Cn2ccc(NS(C)(=O)=O)n2)c1	-6.6%
CCn1cc(N)c(C(=O)NCc2cnn(C)c2)n1	-0.729%
COCCNCc1cc2c(C)cc(C)cc2n2c(=O)n(C)nc12	-10.3%
O=C(Cn1c(=O)n(Cc2ccco2)c2ncccc21)NC1CCCC1	-3.05%
Cc1cnccc1CN1CC[C@H](Oc2cccc(F)c2)[C@@](C)(O)C1	-5.55%
CN(C)c1ccc(CC2COCCN(Cc3nccn3C)C2)nn1 (stereo unspecified)	-10.2%
CC(=O)N1CCN(C)CC(COCc2ccccc2)C1 (stereo unspecified)	-4.79%
CC(=O)N1CC2(CCCN(Cc3ccc(Cl)cc3)C2)Cc2ccccc21 (stereo unspecified)	10.6%
CCn1nnnc1-c1cccc(NCc2nc(C)ccc2O)c1	-1.71%
Fc1cccc2c1CCC2NCc1ccc(N2CCOCC2)cc1 (stereo unspecified)	-14.7%
Cc1cc(N2CCC(NS(C)(=O)=O)CC2)nc(C(C)C)n1	-3.36%

Structure (SMILES)	cytotoxicity at 10 µM
CCN(Cc1cccc(Cl)c1)Cc1ncc(C(C)(C)C)o1	11.2%
Cc1ccc(CCCC(=O)N2CC(=O)Nc3cccnc32)s1	-36.6%
Cc1cc(NC(N)=O)ccc1OCC(F)(F)F	-0.883%
Cc1cnn(C2CN(CCCOc3ccc(C#N)cc3)C2)c1	4.09%
Cc1c(COC(C)C)cccc1NC(=O)N1CCCC(CO)C1 (stereo unspecified)	-5.44%
Cc1ccc2ncn(CC(O)CN3CCC(C)CC3)c(=O)c2c1 (stereo unspecified)	-0.539%
O=C(c1sccc1C1CC1)N1CCN(c2ncccn2)CC1	-6.87%
O=C(c1ccc(-n2cccn2)c(F)c1)N1CCCN2CCCC2C1 (stereo unspecified)	-3.9%
Cc1ccc(CNC(=O)N2CCOCC2C2CC2)cc1F (stereo unspecified)	10.4%
Cc1cc(NC2CCc3nc(C(C)C)nn3C2)n2ncnc2n1 (stereo unspecified)	13.4%
O=C(Cc1ccc2c(c1)OCO2)N1CCN(c2ccncc2)CC1	-22.9%
Cc1cnn(CC2CCCN2C(=O)Cc2ccc3c(c2)CCO3)c1 (stereo unspecified)	-144%
CCn1cnnc1C1CCN(C(=O)c2ccc(OC(C)C)nc2)CC1	1.14%
O=C(NS(=O)(=O)c1ccc(F)cc1)C1CCOc2ccccc21 (stereo unspecified)	9.91%
Cc1cc2cc(CNC3CCN(CC4CCOC4)CC3)oc2cc1C (stereo unspecified)	-8.14%
CCN(CC(=O)Nc1c(C)n[nH]c1C)CC(O)c1ccc(C)cc1 (stereo unspecified)	-2.86%
Cc1n[nH]c(C2CN(CCCOc3ccc(F)cc3)CCO2)n1 (stereo unspecified)	-5.76%
CN(Cc1ccccc1NCc1ncc[nH]1)C(=O)c1cccs1	-3.21%
Cc1noc(-c2ccnc(N3CCC(N4CCCC4)CC3)c2)n1	0.409%
CC(C)(C)OCCN(Cc1cccc(O)c1)C1CCC(O)CC1 (stereo unspecified)	8.22%
CN(CC(O)C1CC1)C(=O)c1ccc(-c2nc(C3CC3)no2)cc1 (stereo unspecified)	-3.45%
COc1cccc(S(=O)(=O)CCNCCn2cccn2)c1	-4.96%
CCn1ccnc1S(=O)(=O)Cc1ccc(C(N)=O)cc1	-3.8%

Structure (SMILES)	cytotoxicity at 10 µM
O=C(CCN1CCOCC1)Nc1cccc(CNCc2cccs2)c1	5.04%
COc1ccc(CNC(=O)c2ccc(Br)cn2)cc1	-18%
CC(=O)NCCC(=O)Nc1sccc1C(=O)C(C)(C)C	-46.3%
CN(C)c1ncc(CNC(=O)Nc2ccccc2F)n1C	-46.9%
CC(C1CC1)N(C)C(=O)CCn1cccn1 (stereo unspecified)	-2.37%
CS(=O)(=O)c1ccc(NC(=O)N2CCc3sccc3C2)cn1	85.1%
CSc1cc2c(cc1NC(=O)NCC(C)(C)C(N)=O)OCCO2	-10.9%
CN(C)c1ccc(CCCNC(=O)Nc2ccc(C#N)cc2)cc1	-1.14%
O=C(c1cccc(F)c1)N1CC[C@@H]2CN(c3ncccn3)CCO[C@@H]2C1	-71.5%
COCC(C)NCc1nc(-c2ccc(C)cc2)c(-c2ccccn2)[nH]1 (stereo unspecified)	-3.81%
Cc1ccccc1N1CCCN(C(=O)CCc2nncn2C)CC1	3.82%
C=C(C)COc1ccccc1C(=O)N1CCC(C(=O)NCC)C1 (stereo unspecified)	8.89%
CC(C)C1CN(Cc2nccn2C)CCC(=O)N1CC1CC1 (stereo unspecified)	-13.7%
OCC1CCN(C[C@@H]2CN(C3Cc4ccccc4C3)C[C@@H]2CO)CC1	-2.02%
CC(C)(C(=O)NCC1CCN(Cc2ccccn2)C1)c1ccccc1 (stereo unspecified)	-3.09%
Cc1cc(C)n(CC(C)Nc2nc(-c3ccncc3)nc3c2CNC3)n1 (stereo unspecified)	-1.75%
Cc1cc(-c2nn(C)c(Cl)c2CN2CCCCC(N)C2)no1 (stereo unspecified)	-2.1%
Cc1ccc(CN(Cc2ccccn2)C(=O)CCC2CCCN(C)C2)s1 (stereo unspecified)	18.3%
c1cnn(CC2CCN(c3nc(C4CC4)nc4c3CCNCC4)CC2)c1	-2.84%
CCc1c(C)sc2ncnc(N3C[C@H](O)[C@@H](N4CCCC4)C3)c12	-4.36%
N#CC1CCCN(S(=O)(=O)c2ccc(C(=O)NCC(F)F)cc2)C1 (stereo unspecified)	6.74%
CCOCCCNc1nc2c(s1)c(C)nn2C	1.54%
Cc1cccnc1N1CCN(C(=O)CCc2ccccn2)CC1	-12.1%

Structure (SMILES)	cytotoxicity at 10 µM
Cc1ccc([C@@H]2CN(C(=O)CCc3ccco3)C[C@H]2N(C)C)cc1	3.13%
CCc1nc(C)sc1CN1CC[C@](C)(O)[C@H](C)C1	-2.11%
CN1CCC(Cc2noc(CC3CC3)n2)CC1	-9.96%
CSc1ccc(CNC(=O)C2CC(=O)N(C(C)(C)C)C2)cc1 (stereo unspecified)	4.69%
COc1ccnc(N2CCC3(CCCN(C(C)C)C3=O)C2)n1 (stereo unspecified)	-8.7%
Cc1ccc(F)cc1-n1c(CN(C)S(C)(=O)=O)n[nH]c1=O	2.19%
Fc1ccccc1CN1CCCC(NC2CCOCC2)C1 (stereo unspecified)	6.56%
CN(Cc1noc2c1CCCC2)C(=O)C1CCOc2ccccc2C1 (stereo unspecified)	-7.11%
CC(C)Cc1cc(-c2cc(-c3ccc[nH]3)nc(N)c2C#N)n[nH]1	14.3%
CC1CN(S(=O)(=O)c2ccc(C(=O)NCC(F)F)cc2)CCCO1 (stereo unspecified)	4.05%
COc1cc(C)cc(C(C(=O)O)N(C)Cc2cnn(C)c2)c1OC (stereo unspecified)	7.87%
COc1cccc(C(=O)Nc2ccc(OC3CCN(C)CC3)cc2)c1	-6.88%
CCSc1nsc(NC(=O)COc2ccc3c(c2)OCO3)n1	2.03%
CC(=O)NCCOc1cccc(Br)c1	-3.06%
COCCN1CCN(C(C(=O)O)c2ccc(SC)cc2)CC1 (stereo unspecified)	1.75%
COc1ccc(F)c(-c2cc(O)nc(N)n2)c1	2.05%
CCC1c2cccn2CCN1C(=O)c1ccc2nonc2c1 (stereo unspecified)	-13.2%
CN(C)CC1(O)CCN(S(=O)(=O)c2ccc(F)c(F)c2)C1 (stereo unspecified)	-0.954%
Fc1ccc(-c2nc(CNC3CCc4ncnn4C3)cs2)cc1 (stereo unspecified)	-4.92%
Cc1cc(NC(=O)NCC(O)c2ccc(F)cc2)n(C)n1 (stereo unspecified)	-2.69%
CC(Cn1ccnc1)NC(=O)N1CCN(Cc2cccs2)CC1 (stereo unspecified)	-5.36%
CCN(Cc1cccc(C)c1)Cc1nc2c(cnn2C)c(=O)[nH]1	-21.6%
Cc1nc2n(n1)CC(NCc1cc(Cl)c3c(c1)OCCCO3)CC2 (stereo unspecified)	-4.15%

Structure (SMILES)	cytotoxicity at 10 µM
COc1cc(CNCc2ccc(C(C)O)cc2)cc2c1OCO2 (stereo unspecified)	-9.78%
COc1cccc(-n2nnc(C(=O)N3CCNC(=O)C3)c2C)c1	-10.3%
CCn1ccnc1CNCC1CCCN1c1cccnn1 (stereo unspecified)	-1.28%
CCc1noc(C(C)N2CCOCC2)n1 (stereo unspecified)	-6.5%
c1ccc2cc(OCCN3CCOC(Cn4cncn4)C3)ccc2c1 (stereo unspecified)	4.6%
Cc1cn2c(n1)CCC(NC(=O)c1cc(C(C)C)no1)C2 (stereo unspecified)	-2.12%
CN(C)C(=O)N1CCC2(CC1)CNc1ccc(F)cc12	8.88%
Cc1nc2c(c(NC(C)C)n1)CCN(C(=O)c1ccno1)CC2	7.77%
Cc1ccc(CN2C[C@@H]3CCCO[C@@H]3[C@H](NC(=O)CC3CC3)C2)s1	19.9%
CN(C)C1CCN(C(=O)c2cc3c(s2)CCN3C(=O)C2CC2)CC1	9.61%
Cc1nc(CN2C(=O)CC[C@@H]3[C@H]2CCN3C(=O)c2ccccn2)cs1	-77.7%
CN1[C@H](CN2CCCC2)C[C@@H]2CN(C(=O)Cc3cccs3)CC[C@@H]21	4.99%
CNC(=O)c1cnc2n1CCN(Cc1cccnc1)C2	8.88%
O=C(NCC1Cn2nnc(-c3ccncc3)c2CO1)c1ccsc1 (stereo unspecified)	11.1%
CCS(=O)(=O)N1CCN(Cc2ccncc2)c2nc(C)ccc2C1	-70.8%
Cc1noc(C)c1CN1CCO[C@H]2CN(Cc3ccc(F)cc3)C[C@H]21	1.96%
CN1[C@@H]2CC[C@H]1CN(c1cc(Sc3cccs3)nc(N)n1)CC2	-8.02%
O=C(Nc1cccnc1)[C@H]1C[C@H]2CN(S(=O)(=O)C3CC3)C[C@@H]1O2	-71.8%
CC(=O)N1C[C@H]2CC[C@@H](C1)N(C(=O)CCc1n[nH]c3c1CCCC3)C2	10.3%

Reference: ChEMBL document CHEMBL4513216, “Probing the Open Global Health Chemical Diversity Library for Multistage-Active Starting Points for Next-Generation Antimalarials” (ACS Infect Dis, 2020)
